Screening data (PubChem BioAssay)
In the library only some 2.2% were active in any assay of this set; here they are far more common.
Statin myotox sup = suppressors of statin myotoxicity in C2C12 myotubes, primary screen, cell-based, single point, plate reader | C2C12 myotubes + simvastatin, ATP luminescence, 48 h; scaled: DMSO 0, geranylgeraniol control 100 | 330,000 tested, 0.78% active | rescue of ATP level, % at 7.49 µM;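 active means mean ATP rescue above about 67%, or every replicate alone reaching that limit, limit read from the data, passing the limit was not always enough; inconclusive means no clear call, values can overlap the other calls; inactive means mean under the limit and some replicate under it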;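 further: myotubes were challenged with 10 µM simvastatin during compound exposure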
E-selectin induc = E-selectin induction in HUVECs, primary screen, imaging, HUVEC, immunofluorescence imaging, single point; P16581; normalized: neutral wells 0, TNF-alpha wells 100; activation, % at 7.58 µM; 260,000 tested, 0.37% active; AID 686992, 2013;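 active means mean E-selectin-positive cell signal at least 10% of the positive control, reached in at least 60% of replicates, without over 20% cell loss; inconclusive means no rule given, readout overlaps actives, possibly toxicity-flagged; inactive means the rest, including those meeting only one limit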
Target sequence (P16581 whole entry, looked up): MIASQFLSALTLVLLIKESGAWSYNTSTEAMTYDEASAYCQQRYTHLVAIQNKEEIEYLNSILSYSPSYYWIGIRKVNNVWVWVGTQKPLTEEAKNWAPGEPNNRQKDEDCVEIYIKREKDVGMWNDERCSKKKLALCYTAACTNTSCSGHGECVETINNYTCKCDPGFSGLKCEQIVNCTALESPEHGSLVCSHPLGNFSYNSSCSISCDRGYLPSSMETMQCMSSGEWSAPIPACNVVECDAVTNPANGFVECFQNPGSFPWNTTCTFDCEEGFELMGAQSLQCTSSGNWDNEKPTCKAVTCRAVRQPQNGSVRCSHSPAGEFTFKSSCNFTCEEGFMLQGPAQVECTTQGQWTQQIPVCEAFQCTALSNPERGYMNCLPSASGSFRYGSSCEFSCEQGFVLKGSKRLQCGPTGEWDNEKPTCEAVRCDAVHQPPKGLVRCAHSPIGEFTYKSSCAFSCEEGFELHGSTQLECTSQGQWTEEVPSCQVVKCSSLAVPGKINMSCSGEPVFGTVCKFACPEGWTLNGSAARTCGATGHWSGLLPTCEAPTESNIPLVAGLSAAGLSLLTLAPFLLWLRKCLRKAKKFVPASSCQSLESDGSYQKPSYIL
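assay system = HUVEC, human umbilical vein endothelial cells | input = 3,000 HUVEC seeded per well | medium = EGM-2 growth medium on 0.1% gelatin-coated wells | dosing = one compound dose added by pin transfer | signal = immunofluorescence imaging | read-out basis = % PE-positive cells | control set = TNF-alpha, DMSO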
DENV2 CPE = inhibitors of DENV2 cytopathic effect, primary screen, cell-based, plate reader, single concentration; DENV2-infected cells, cytopathic effect rescue; CPE inhibition, % at 9.99 µM; 350,000 tested, 1.7% active; AID 651640, 2012; in the data active means CPE inhibition above about 20%, passing the limit was not always enough; inconclusive means no clear call, values can overlap the other calls; tested in BHK-21 cells
A number is an active result; ! = not active in a repeat.

COc1ccc2c(c1)C(=O)O[C@@H](c1ccccc1)C[C@@H](O)C(=O)CC2 was read as E-selectin induc inactive and DENV2 CPE 33.
C[C@H]1CN([C@@H](C)CO)S(=O)(=O)c2ccc(-c3ccccc3)cc2O[C@H]1CN(C)C(=O)C1CC1 was read as Statin myotox sup inactive and E-selectin induc inactive.
For Cc1noc(C)c1S(=O)(=O)N(C)C[C@H]1Oc2ccc(NS(=O)(=O)c3ccccc3)cc2CC(=O)N([C@H](C)CO)C[C@@H]1C the results were Statin myotox sup inactive, E-selectin induc inactive and DENV2 CPE inactive.
`Cc1cc2cc(CNC(=O)c3ccc(S(=O)(=O)N4CCCC4)cc3)ccc2n1C` gave Statin myotox sup inactive, E-selectin induc inconclusive and DENV2 CPE inactive.
For CCOC(=O)C1(C)CCN1C(=O)c1cccc(OC)c1 (configuration not stated) the results were Statin myotox sup inactive, E-selectin induc inactive and DENV2 CPE 42.
`C[C@@H]1CN([C@H](C)CO)C(=O)c2cc(NC(=O)Cn3cnnn3)ccc2O[C@H]1CN(C)Cc1ccc(C(=O)Nc2ccccc2N)cc1` gave E-selectin induc inactive and DENV2 CPE inactive.
CC(C)C[C@@H](CNCC(=O)[C@H](CC(C)C)NC(=O)c1[nH]cnc1C(=O)N[C@@H](C)CN)NC(=O)c1nc[nH]c1C(=O)N[C@@H](CC(C)C)C(=O)O was read as Statin myotox sup inactive, E-selectin induc inactive and DENV2 CPE inactive.
O=C(Nc1ccc(F)cc1)NC1CCN(Cc2nnnn2Cc2ccco2)CC1 was read as Statin myotox sup 95.
For O=C(NCc1ccccc1)C1=C[C@@H](C2CC2)C[C@@H](OCc2ccc(CO)cc2)O1 the results were Statin myotox sup inactive, E-selectin induc inactive and DENV2 CPE 26!.
Screening O=C(Nc1ccc(S(=O)(=O)NC2=NCCCCC2)cc1)c1cccs1 returned Statin myotox sup inactive, E-selectin induc inactive and DENV2 CPE 65.
`CO[C@@H](C(=O)N(C)C[C@H]1OCc2ccccc2-c2c(n(C)c3ccccc23)C(=O)N([C@@H](C)CO)C[C@H]1C)c1ccccc1` gave Statin myotox sup inactive and E-selectin induc inactive.
For COc1ccc2nc3n(c(=O)c2c1)-c1ccccc1C(=O)NC3Cc1ccccc1 (configuration not stated) the results were E-selectin induc inactive and DENV2 CPE 89.
`Cc1cc(N2CCN(C)CC2)nc(-c2ccccc2O)n1` gave E-selectin induc inactive and DENV2 CPE inactive.
For C[C@H]1CN([C@@H](C)CO)S(=O)(=O)c2ccc(C3=CCCC3)cc2O[C@H]1CN(C)C(=O)C1CCC1 the results were Statin myotox sup inactive, E-selectin induc inactive and DENV2 CPE 20.9.
For COc1cccc(NC(=O)Nc2ccc3c(c2)C(=O)N(C)C[C@H](OC)[C@@H](C)CN(CC2CC2)[C@@H](C)CO3)c1 the results were E-selectin induc inactive and DENV2 CPE 22.3.
COc1cccc(NC(=O)N2CC(=O)N3[C@H](C2)[C@@H](c2ccc(C#CC4CCCCC4)cc2)[C@@H]3CO)c1 was read as E-selectin induc inactive and DENV2 CPE inactive.
Screening CC(=O)Nc1ccc(C(=O)CCl)cc1 returned Statin myotox sup inactive and DENV2 CPE 26.9.
`CO[C@H]1CN(C)C(=O)c2cc(NC(=O)Nc3ccccc3)ccc2OC[C@H](C)N(C(=O)CN(C)C)C[C@@H]1C` gave Statin myotox sup inactive, E-selectin induc inactive and DENV2 CPE inactive.
Cc1ccc(S(=O)(=O)Nc2cccc3c2O[C@H](CN(C)C(=O)NC2CCCCC2)[C@@H](C)CN([C@@H](C)CO)C3=O)cc1 was read as Statin myotox sup inactive, E-selectin induc inactive and DENV2 CPE inactive.
For C[C@H](CO)N1C[C@H](C)[C@H](CN(C)C(=O)c2ccncc2)OCCCC[C@H](C)Oc2ccc(NS(=O)(=O)c3cn(C)cn3)cc2C1=O the results were E-selectin induc inactive and DENV2 CPE 24.
For O=C(CCN1CCCCC1)NCC[C@H]1CC[C@H](NC(=O)C2CCC2)[C@@H](CO)O1 the results were Statin myotox sup inactive, E-selectin induc inactive and DENV2 CPE 23.0.
`CO[C@@H]1CN(C)C(=O)c2ccc(NC(C)=O)cc2OC[C@H](C)N(Cc2cncnc2)C[C@@H]1C` gave Statin myotox sup inactive and E-selectin induc inactive.
C[C@H](CO)N1C[C@H](C)[C@@H](CN(C)S(C)(=O)=O)OCCCC[C@H](C)Oc2ccc(NS(=O)(=O)c3ccccc3)cc2C1=O was read as Statin myotox sup inactive, E-selectin induc inactive and DENV2 CPE inactive.
For C[C@@H]1CN([C@H](C)CO)C(=O)c2cc(NC(=O)C3CCCCC3)ccc2O[C@@H]1CN(C)C(=O)NC1CCCCC1 the results were Statin myotox sup inactive, E-selectin induc inactive and DENV2 CPE inactive.
Screening CNC[C@@H]1OCCCC[C@@H](C)Oc2ccc(NC(=O)C3CCCCC3)cc2C(=O)N([C@H](C)CO)C[C@@H]1C returned Statin myotox sup inactive, E-selectin induc inactive and DENV2 CPE inactive.
`C[C@H]1CN([C@@H](C)CO)C(=O)c2cc(N(C)C)ccc2O[C@@H]1CN(C)Cc1ccc(C(F)(F)F)cc1` gave Statin myotox sup inactive, E-selectin induc inactive and DENV2 CPE inactive.
Screening CCNC(=O)O/N=C(\C)c1sc(-c2ccc(Cl)cc2)nc1C returned Statin myotox sup inactive.
`COc1ccc(CN(C)C[C@@H]2Oc3ccc(NC(=O)c4ccncc4)cc3CC(=O)N([C@@H](C)CO)C[C@@H]2C)cc1` gave Statin myotox sup inactive, E-selectin induc inactive and DENV2 CPE inactive.
O=C(Nc1ccccc1N1CCOCC1)C1=NN(c2ccccc2)C(=O)CC1 was read as Statin myotox sup inactive and DENV2 CPE 69.1.
N#CC1=C(N)N(c2ccccc2)C(=O)C1 was read as Statin myotox sup 106.
For CC(C)CC#Cc1ccc2c(c1)O[C@H](CN(C)C(=O)c1cccc(F)c1)[C@@H](C)CN([C@H](C)CO)S2(=O)=O the results were Statin myotox sup inactive, E-selectin induc inactive and DENV2 CPE inactive.
`O=C(C[C@H]1C[C@H]2c3cc(NS(=O)(=O)c4ccc(F)cc4)ccc3O[C@H]2[C@@H](CO)O1)NCc1cccc(F)c1` gave Statin myotox sup inactive, E-selectin induc inactive and DENV2 CPE inactive.
CCCC#Cc1ccc2c(c1)O[C@H](CN(C)C(=O)c1ccccc1F)[C@H](C)CN([C@H](C)CO)S2(=O)=O was read as Statin myotox sup inactive, E-selectin induc inactive and DENV2 CPE inactive.
Screening C[C@@H]1CN([C@@H](C)CO)C(=O)c2cc(NC(=O)Nc3ccc4c(c3)OCO4)ccc2O[C@@H]1CN(C)Cc1ccccc1 returned Statin myotox sup inactive, E-selectin induc inactive and DENV2 CPE inactive.
COc1ccc(-c2c(-c3cc(OC)cc(OC)c3)n(C)c3ccc(Br)cc23)cc1 was read as Statin myotox sup inactive, E-selectin induc inactive and DENV2 CPE 32.
